Experimental data as given in ChEMBL document CHEMBL1126608.

Experiments:
[1] = target: T1, Muscarinic acetylcholine receptor (Homo sapiens) (UniProt P20309+P08173+P11229+P08172+P08912); conditions: Cavia porcellus
[2] = target: T2, Muscarinic acetylcholine receptor M2 (Homo sapiens) (UniProt P08172); test: Antagonist activity against muscarinic M2 receptor from guinea pig atria; format: functional; conditions: Cavia porcellus; target entry is the homologue from another species
T2 sequence (whole entry): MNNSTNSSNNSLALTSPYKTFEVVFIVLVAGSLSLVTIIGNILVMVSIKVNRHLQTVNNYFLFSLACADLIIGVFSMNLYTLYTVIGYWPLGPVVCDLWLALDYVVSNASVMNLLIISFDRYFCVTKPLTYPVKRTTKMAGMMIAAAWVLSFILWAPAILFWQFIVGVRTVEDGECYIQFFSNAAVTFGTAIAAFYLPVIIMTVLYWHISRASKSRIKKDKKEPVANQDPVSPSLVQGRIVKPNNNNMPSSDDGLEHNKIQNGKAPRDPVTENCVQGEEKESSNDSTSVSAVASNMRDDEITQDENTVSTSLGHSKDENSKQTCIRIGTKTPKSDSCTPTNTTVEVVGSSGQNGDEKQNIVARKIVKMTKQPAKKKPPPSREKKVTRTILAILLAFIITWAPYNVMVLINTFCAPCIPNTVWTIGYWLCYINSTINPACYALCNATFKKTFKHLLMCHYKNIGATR
Method in brief: (§1)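 Isolated guinea pig right atria in Krebs-Henseleit buffer; cumulative carbachol concentration-rate response curves before and after at least three increasing antagonist concentrations (5-min preincubation). Responses as % of maximal carbachol-induced rate inhibition without antagonist.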

[3] = target: Muscarinic acetylcholine receptor M3 (Cavia porcellus) (UniProt Q8VH26); test: Antagonist activity against muscarinic M3 receptor from guinea pig ileum; format: functional, tissue-based
Chain of Muscarinic acetylcholine receptor M3 (Cavia porcellus) (Q8VH26 1-587): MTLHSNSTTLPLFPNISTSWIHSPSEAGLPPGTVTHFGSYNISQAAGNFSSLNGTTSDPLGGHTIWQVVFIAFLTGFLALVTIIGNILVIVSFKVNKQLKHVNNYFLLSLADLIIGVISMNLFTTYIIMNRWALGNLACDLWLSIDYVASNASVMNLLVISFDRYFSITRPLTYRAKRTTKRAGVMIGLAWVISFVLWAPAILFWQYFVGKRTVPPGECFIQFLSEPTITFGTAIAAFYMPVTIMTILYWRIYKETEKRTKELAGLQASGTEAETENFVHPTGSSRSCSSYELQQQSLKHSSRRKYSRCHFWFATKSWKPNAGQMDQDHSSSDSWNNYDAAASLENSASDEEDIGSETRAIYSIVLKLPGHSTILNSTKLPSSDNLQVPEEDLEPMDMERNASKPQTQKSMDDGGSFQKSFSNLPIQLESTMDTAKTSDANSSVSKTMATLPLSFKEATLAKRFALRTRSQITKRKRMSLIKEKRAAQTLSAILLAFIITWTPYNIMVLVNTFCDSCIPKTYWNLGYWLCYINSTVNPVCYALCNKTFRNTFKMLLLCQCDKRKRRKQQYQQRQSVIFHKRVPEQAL
Method in brief: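 Longitudinal guinea pig ileum strips suspended in oxygenated Krebs buffer; carbachol concentration-response curves with or without at least three increasing antagonist concentrations (5-min preincubation). Contraction as % of maximal carbachol response without antagonist.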

[4] = target: T1, Muscarinic acetylcholine receptor (Homo sapiens); test: In vivo antimuscarinic activity to decrease carbachol-stimulated salivation in guinea pig; format: functional, organism-based; conditions: Cavia porcellus; target entry is the homologue from another species
Method in brief: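 Guinea pigs dosed sc with various antagonist doses; 30 min later carbachol 0.1 mg/kg ip; ability to respond to agonist scored 5-10 min afterwards.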

[5] = target: T2, Muscarinic acetylcholine receptor M2 (Homo sapiens); test: Antagonist activity against muscarinic M2 receptor from guinea pig atria; Non competitive; format: functional; conditions: Cavia porcellus; filed as antagonist; target entry is the homologue from another species
Method in brief: as §1
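Throughout, for ID50: in vivo guinea pig assay: antimuscarinic effect measured as reduced salivation after carbachol stimulation.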

Row | SMILES | ID50 [1] | Kb [2] | Kb [3] | ED50 [4] | Kb [5]
1 | CN1CCN(CC(=O)C(O)(c2ccccc2)C2CCC2)CC1 (stereo not given) | 0.72 mg/kg | 79 nM | 13 nM | – | –
2 | O=C(CN1CCN(Cc2cccs2)CC1)C(O)(c1ccccc1)C1CCC1 (stereo not given) | 25 mg/kg | 491 nM | 43.8 nM | – | –
3 | Cc1ccc(CN2CCN(CC(=O)C(O)(c3ccccc3)C3CCC3)CC2)cc1 (stereo not given) | 8.4 mg/kg | 82 nM | 11 nM | – | –
4 | O=C(CN1CCN(c2ccc([N+](=O)[O-])cc2)CC1)C(O)(c1ccccc1)C1CCC1 (stereo not given) | – | > 10000 nM | > 10000 nM | – | –
5 | O=C(CN1CCN(Cc2ccccc2)CC1)C(O)(c1ccccc1)c1ccccc1 | > 100 mg/kg | 1460 nM | 6 nM | – | –
6 | O=C(CN1CCN(c2ccccc2)CC1)C(O)(c1ccccc1)C1CCC1 (stereo not given) | – | > 30000 nM | 624 nM | – | –
7 | O=C(CN1CCN(C/C=C\c2ccccc2)CC1)C(O)(c1ccccc1)C1CCC1 (stereo not given) | 1.2 mg/kg | 2.3 nM | 9.92 nM | – | –
8 | O=C(CN1CCN(Cc2ccco2)CC1)C(O)(c1ccccc1)C1CCC1 (stereo not given) | – | > 30000 nM | 750 nM | – | –
9 | O=C(CN1CCN(Cc2ccc([N+](=O)[O-])cc2)CC1)C(O)(c1ccccc1)C1CCC1 (stereo not given) | 21 mg/kg | 2700 nM | 105 nM | – | –
10 | O=C(CN1CCN(Cc2ccccc2)CC1)C(O)(c1ccccc1)C1CCCCC1 (stereo not given) | 4.38 mg/kg | 282 nM | 12 nM | – | –
11 | CC(C)=CCN1CCN(CC(=O)C(O)(c2ccccc2)C2CCC2)CC1 (stereo not given) | 4.9 mg/kg | 305 nM | 22 nM | – | –
12 | O=C(CN1CCN(Cc2ccccc2Cl)CC1)C(O)(c1ccccc1)C1CCC1 (stereo not given) | – | > 10000 nM | 56 nM | – | –
13 | C=CCN1CCN(CC(=O)C(O)(c2ccccc2)C2CCC2)CC1 (stereo not given) | 20.4 mg/kg | 299 nM | 60 nM | – | –
14 | C=CCN1CCN(CC(=O)C(O)(c2ccccc2)C2CCCCC2)CC1 (stereo not given) | 21 mg/kg | 425 nM | 25.6 nM | – | –
15 | C=C(C)CN1CCN(CC(=O)C(O)(c2ccccc2)C2CCC2)CC1 (stereo not given) | – | 551 nM | 100 nM | 17 mg/kg | –
16 | O=C(CN1CCC(N2CCCC2)CC1)C(O)(c1ccccc1)C1CCCCC1 (stereo not given) | – | 4510 nM | 349 nM | – | –
17 | O=C(CN1CCN(CCO)CC1)C(O)(c1ccccc1)C1CCC1 (stereo not given) | 4.93 mg/kg | 2350 nM | 185 nM | – | –
18 | CCOC(=O)N1CCN(CC(=O)C(O)(c2ccccc2)C2CCCCC2)CC1 (stereo not given) | – | > 30000 nM | > 10000 nM | – | –
19 | O=C(CN1CCN(Cc2ccccc2)CC1)C(O)(c1ccccc1)C1CCCC1 (stereo not given) | 0.24 mg/kg | 78 nM | 2.6 nM | – | –
20 | O=C(CN1CCN(Cc2cccc(Cl)c2)CC1)C(O)(c1ccccc1)C1CCC1 (stereo not given) | 8.3 mg/kg | 380 nM | 27 nM | – | –
21 | Cc1ccccc1CN1CCN(CC(=O)C(O)(c2ccccc2)C2CCC2)CC1 (stereo not given) | – | > 1000 nM | 199 nM | – | –
22 | O=C(CN1CCN(CC(=O)C(O)(c2ccccc2)C2CCC2)CC1)N1CCCC1 (stereo not given) | – | > 3000 nM | 210 nM | – | –

Row | SMILES | ID50 [1] | Kb [2] | Kb [3] | ED50 [4] | Kb [5]
23 | O=C(CN1CCN(Cc2ccc3c(c2)OCO3)CC1)C(O)(c1ccccc1)C1CCC1 (stereo not given) | – | 45 nM | 8 nM | 4 mg/kg | –
24 | CC(C)CC(O)(C(=O)CN1CCN(Cc2ccccc2)CC1)c1ccccc1 (stereo not given) | 43.4 mg/kg | > 3000 nM | 171 nM | – | –
25 | O=C(CN1CCN(CCc2ccccc2)CC1)C(O)(c1ccccc1)C1CCC1 (stereo not given) | – | > 1000 nM | 302 nM | – | –
26 | O=C(CN1CCC(N2CCCC2)CC1)C(O)(c1ccccc1)C1CCC1 (stereo not given) | – | 2440 nM | > 10000 nM | – | –
27 | O=C(CN1CCN(CCO)CC1)C(O)(c1ccccc1)C1CCCCC1 (stereo not given) | – | 530 nM | 53 nM | > 10 mg/kg | –
28 | COc1cccc(CN2CCN(CC(=O)C(O)(c3ccccc3)C3CCC3)CC2)c1 (stereo not given) | – | 136 nM | 17 nM | – | –
29 | O=C(CN1CCN(Cc2ccc(Cl)cc2)CC1)C(O)(c1ccccc1)C1CCC1 (stereo not given) | 9.8 mg/kg | 515 nM | 16 nM | – | –
30 | COc1ccc(CN2CCN(CC(=O)C(O)(c3ccccc3)C3CCC3)CC2)cc1 (stereo not given) | 10.8 mg/kg | 263 nM | 27.9 nM | – | –
31 | C#CCN1CCN(CC(=O)C(O)(c2ccccc2)C2CCCCC2)CC1 (stereo not given) | – | 5670 nM | 260 nM | – | –
32 | N#CCN1CCN(CC(=O)C(O)(c2ccccc2)C2CCC2)CC1 (stereo not given) | 35.7 mg/kg | > 30000 nM | 2710 nM | – | –
33 | CCCN1CCN(CC(=O)C(O)(c2ccccc2)C2CCC2)CC1 (stereo not given) | 31.1 mg/kg | 1190 nM | 673 nM | – | –
34 | COc1ccccc1N1CCN(CC(=O)C(O)(c2ccccc2)C2CCC2)CC1 (stereo not given) | – | > 10000 nM | > 10000 nM | – | –
35 | C=CCCN1CCN(CC(=O)C(O)(c2ccccc2)C2CCC2)CC1 (stereo not given) | 27.2 mg/kg | – | 35.6 nM | – | Non-competitive antagonist
36 | CCOc1ccccc1N1CCN(CC(=O)C(O)(c2ccccc2)C2CCC2)CC1 (stereo not given) | – | > 10000 nM | > 10000 nM | – | –
37 | O=C(CN1CCNCC1)C(O)(c1ccccc1)C1CCC1 (stereo not given) | 1.65 mg/kg | 940 nM | 87 nM | – | –
38 | CN(C)CCNCC(=O)C(O)(c1ccccc1)C1CCCCC1 (stereo not given) | – | 216 nM | 5.5 nM | 0.13 mg/kg | –
39 | O=C(CN1CCN(Cc2ccccc2)CC1)C(O)(c1ccccc1)C1CC1 (stereo not given) | 9.9 mg/kg | 225 nM | 24 nM | – | –
40 | O=C(CN1CCN(CC(=O)C(O)(c2ccccc2)C2CCC2)CC1)C(O)(c1ccccc1)C1CCC1 (stereo not given) | – | > 1000 nM | 207 nM | – | –
41 | O=C(CN1CCC(O)CC1)C(O)(c1ccccc1)C1CCC1 (stereo not given) | – | 2340 nM | 472 nM | – | –
42 | O=C(CN1CCN(C2CCC2)CC1)C(O)(c1ccccc1)C1CCC1 (stereo not given) | 18.3 mg/kg | 1800 nM | 230 nM | – | –
43 | O=C(CN1CCN(C(c2ccccc2)c2ccccc2)CC1)C(O)(c1ccccc1)C1CCC1 (stereo not given) | – | > 100000 nM | > 10000 nM | – | –
44 | CN1CCN(CC(=O)C(O)(c2ccccc2)C2CCCCC2)CC1 (stereo not given) | – | 210 nM | 15 nM | 1.84 mg/kg | –
